The test system of data set [1] is Plasmodium falciparum. Put plainly: In vitro antimalarial activity against chloroquine-sensitive Plasmodium falciparum FCR3. It is filed as functional, organism-based. The procedure, abridged:
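In vitro growth of chloroquine-sensitive P. falciparum FCR-3 read as EC50; some entries are given as EC70 values (% parasite growth observed) where noted.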

The test system of data set [2] is FM3A. Nature of the data set: Cytotoxicity against mouse mammary tumor FM3A cells representing a model of host. It is filed as functional, cell-based. The method in brief:
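Growth of mouse mammary tumor FM3A cells, used as a host model, read as EC50; some entries are given as lower-effect ECx values (% growth observed) where noted.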

Data set [3] has as its system FM3A. Nature of the data set: (§1) Selective toxicity- EC50 value of FM3A / EC50 value of Plasmodium falciparum. As to conditions: mouse, fm3a. The class given is cell-based. The method in brief:
(§2)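 Ratio computed as EC50 in FM3A cells divided by EC50 against P. falciparum FCR-3.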

A short description of data set [4]: as §1. The class given is cell-based. As to conditions: mouse, FM3A cells; read-out: Toxicity ratio. The procedure, abridged: as §2

`C=CCn1c(=O)/c(=C2\Sc3ccccc3N2C)s/c1=C\c1cccc[n+]1C` [listing 1 of 2 here] registered an EC50 in data set [1] of over 38 nM.

Consider `CCn1c(=O)/c(=C2\Sc3ccccc3N2C)s/c1=C\c1cccc[n+]1C.[Cl-]`, for which the EC50 stood at 16000 nM in data set [2] (fm3a) and 26 nM in data set [1]. Further, the Toxicity ratio in data set [3] is reported as 620.

As for `CCn1c(=O)/c(=C2\Sc3ccccc3N2C)s/c1=C\c1cccc(-c2ccccc2)[n+]1C`, the EC50 in data set [2] (Mus musculus, FM3A) is 1900 nM; in data set [1] (Plasmodium falciparum) it was 56 nM. Further, the selectivity ratio in data set [4] stood at 34.

`CN1/C(=c2\s/c(=C\c3cccc[n+]3C)n(Cc3ccccc3)c2=O)Sc2ccccc21`: the EC50 was 800 nM in data set [2] (Mus musculus, FM3A) and 31 nM in data set [1] (Plasmodium falciparum). Besides, the selectivity ratio in data set [4] came to 26.

On to `CCn1c(=O)/c(=C2\Sc3ccccc3N2C)s/c1=C\c1cccc[n+]1C.Cc1ccc(S(=O)(=O)[O-])cc1`, for which the EC50 in data set [2] (fm3a) is 11000 nM; in data set [1], 23 nM. In addition, the Toxicity ratio in data set [3] stood at 480.

As for `CC[N+]1=C(SC)S/C(=C2/Sc3ccccc3N2C)C1=O`, it took 3700 nM to reach a half-maximal effect in data set [1] (Plasmodium falciparum) (EC50).

Turning to `CCn1c(=O)/c(=C2\Sc3cc(C(F)(F)F)ccc3N2C)s/c1=C\c1cccc[n+]1CC`, the EC50 in data set [2] (Mus musculus, FM3A) stood at 4200 nM; in data set [1] (Plasmodium falciparum), 66 nM. Also, the selectivity ratio in data set [4] was 64.

`CCn1c(=O)/c(=C2\Sc3ccccc3N2C)s/c1=C\c1ccc2ccccc2[n+]1C`: the EC50 in data set [2] (Mus musculus, FM3A) is 580 nM; in data set [1] (Plasmodium falciparum), 4.6 nM. In addition, the selectivity ratio in data set [4] came to 130.

On to `CCn1c(=O)/c(=C2\SCCN2C)s/c1=C\c1cccc[n+]1C`, for which the EC50 in data set [2] (Mus musculus, FM3A) is over 34000 nM; in data set [1] (Plasmodium falciparum) it was 230 nM. The selectivity ratio in data set [4] was over 150.

With `CCn1c(=O)/c(=C2\Sc3ccccc3N2C)s/c1=C\c1cccc[n+]1C`, the EC50 in data set [2] (Mus musculus, FM3A) came out at 14000 nM; in data set [1] (Plasmodium falciparum), 28 nM. Moreover, the selectivity ratio in data set [4] turned out to be 500.

Take `CN1/C(=c2\s/c(=C\c3cccc[n+]3C)n(C)c2=O)Sc2ccccc21`: the EC50 in data set [2] (Mus musculus, FM3A) was 3800 nM; in data set [1] (Plasmodium falciparum), 45 nM. The selectivity ratio in data set [4] was 84.

As to `CCn1c(=O)/c(=C2\Sc3ccccc3N2C)s/c1=C\c1cccc[n+]1C.[OH-]`, the EC50 in data set [2] (fm3a) is 13000 nM; in data set [1], 22 nM. Besides, the Toxicity ratio in data set [3] was 590.

Compound `CCN1C(=O)/C(=C2\Sc3ccccc3N2C)SC1=S` yielded an EC50 in data set [1] (Plasmodium falciparum) of over 28000 nM.

`CCn1c(=O)/c(=C2\Sc3ccccc3N2C)s/c1=C\c1cc[n+](C)cc1`: the EC50 in data set [2] (Mus musculus, FM3A) was over 24000 nM; in data set [1] (Plasmodium falciparum) it was 56 nM. In data set [4], the selectivity ratio was over 430.

Take `CCn1c(=O)/c(=C2\C=Cc3ccccc3N2C)s/c1=C\c1cccc[n+]1C`: a half-maximal response in data set [1] (Plasmodium falciparum) (EC50) required 240 nM.

For `CCn1c(=O)/c(=C2\Sc3ccccc3N2C)s/c1=C\c1cccc[n+]1CC`, the EC50 in data set [2] (Mus musculus, FM3A) was determined as 15000 nM; in data set [1] (Plasmodium falciparum), 70 nM. In addition, in data set [4], the selectivity ratio is 210.

With `CCn1c(=O)/c(=C2\Sc3ccccc3N2C)s/c1=C\c1cccc[n+]1CCCCC(=O)O`, the EC50 is over 18000 nM in data set [2] (Mus musculus, FM3A) and 680 nM in data set [1] (Plasmodium falciparum). The selectivity ratio in data set [4] is over 26.

Consider `C=CCn1c(=O)/c(=C2\Sc3ccccc3N2C)s/c1=C\c1cc[n+](C)cc1`, for which the EC50 in data set [2] (Mus musculus, FM3A) was 6700 nM; in data set [1] (Plasmodium falciparum), 14 nM. Also, the selectivity ratio in data set [4] stood at 480.

Turning to `CN1/C(=C\c2cccc[n+]2C)Sc2ccccc21`, in data set [1] (Plasmodium falciparum), it took 240 nM to reach a half-maximal effect (EC50).

As to `C=CCn1c(=O)/c(=C2\Sc3ccccc3N2C)s/c1=C\c1cccc[n+]1C` [listing 2 of 2 here], the EC50 is 12000 nM in data set [2] (Mus musculus, FM3A) and 12 nM in data set [1]. The selectivity ratio in data set [4] is 1000.

Regarding `CN1/C(=c2\s/c(=C\c3cc[n+](C)cc3)n(Cc3ccccc3)c2=O)Sc2ccccc21`, the EC50 in data set [2] (Mus musculus, FM3A) was determined as 810 nM; in data set [1] (Plasmodium falciparum) it was 50 nM. Also, in data set [4], the selectivity ratio was determined as 16.

Take `CC[n+]1ccccc1/C=c1\s/c(=C2/Sc3ccccc3N2C)c(=O)n1CCCCC(=O)O`: the EC50 in data set [2] (Mus musculus, FM3A) was over 17000 nM; in data set [1] (Plasmodium falciparum), 1500 nM. Further, the selectivity ratio in data set [4] is over 11.

As for `CCn1c(=O)/c(=C2\Sc3ccc4ccccc4c3N2C)s/c1=C\c1cccc[n+]1CCO`, the EC50 in data set [2] (Mus musculus, FM3A) is 5000 nM; in data set [1] (Plasmodium falciparum) it was 43 nM. The selectivity ratio in data set [4] was 120.

For `CCn1c(=O)/c(=C2\Sc3ccccc3N2C)s/c1=C\c1cc[n+](C)c2ccccc12`, the EC50 came out at 680 nM in data set [2] (Mus musculus, FM3A) and 7.8 nM in data set [1] (Plasmodium falciparum). Further, the selectivity ratio in data set [4] was determined as 87.

Compound `CCN1C(=O)CS/C1=C\c1sc2ccccc2[n+]1CC` yielded an EC50 in data set [1] (Plasmodium falciparum) of 520 nM.

Consider `CCn1c(=O)/c(=C2\Sc3ccccc3N2C)s/c1=C\c1cccc[n+]1CCO`, for which the EC50 was over 17000 nM in data set [2] (Mus musculus, FM3A) and 210 nM in data set [1] (Plasmodium falciparum). Moreover, the selectivity ratio in data set [4] is over 81.

The compound `CCn1c(=O)/c(=C2\C=CC=CN2C)s/c1=C\c1cccc[n+]1C` returned an EC50 in data set [1] (Plasmodium falciparum) of 350 nM.

For `CCN(CC)CCCC(C)Nc1ccnc2cc(Cl)ccc12` (stereo not given) [CHLOROQUINE], the selectivity ratio in data set [4] came to 1800.

Regarding `CN(C)c1ccc2nc3ccc(N(C)C)cc3[s+]c2c1` [METHYLENE BLUE ANHYDROUS], the EC50 in data set [2] (Mus musculus, FM3A) came to 1100 nM; in data set [1] (Plasmodium falciparum), 17 nM. Besides, the selectivity ratio in data set [4] turned out to be 65.

Consider `C=C[C@H]1C[N@@]2CC[C@H]1C[C@H]2[C@H](O)c1ccnc2ccc(OC)cc12` [QUININE], for which the selectivity ratio in data set [4] was 910.

Regarding `COC(=O)c1ccccc1-c1c2ccc(=N)cc-2oc2cc(N)ccc12` [RHODAMINE123], the EC50 in data set [2] (Mus musculus, FM3A) came out at 10000 nM; in data set [1] (Plasmodium falciparum), 300 nM. In data set [4], the selectivity ratio came to 33.
